This note sets out measurements from ChEMBL document CHEMBL4261566, “New application of tiplaxtinin as an effective FtsZ-targeting chemotype for an antimicrobial study” (2017).

The structures appear in SMILES notation. Values after ≈ are worked out from the molar mass of the structure shown. Active and inactive are the calls of the source. No cut-off for these calls is given here.

Assay [1] concerns Bacillus subtilis. Description: Antibacterial activity against Bacillus subtilis 168 after 18 hrs by broth microdilution method. The assay is classed as functional. To be noted: subsp. subtilis str. 168, 18 h. A general note: Broth dilution looks for growth in wells or tubes with falling amounts of substance.
For assay [2], the system named is Staphylococcus aureus. Description: Antibacterial activity against Staphylococcus aureus ATCC 29213 after 18 hrs by broth microdilution method. The assay is classed as functional. The settings on record: ATCC 29213, 18 h.
Assay [3] deals with Staphylococcus aureus. Nature of the assay: Antibacterial activity against Staphylococcus aureus ATCC 29247 after 18 hrs by broth microdilution method. The assay is classed as functional. To be noted: ATCC 29247, 18 h.
Assay [4] has as its system Staphylococcus aureus. Nature of the assay: Antibacterial activity against methicillin-resistant Staphylococcus aureus ATCC 33591 after 18 hrs by broth microdilution method. The assay is classed as functional. The settings on record: ATCC 33591, 18 h.
The test system of assay [5] is Staphylococcus aureus. Nature of the assay: Antibacterial activity against methicillin-resistant Staphylococcus aureus ATCC 33592 after 18 hrs by broth microdilution method. The assay is classed as functional. The settings on record: ATCC 33592, 18 h.
The subject of assay [6] is Staphylococcus aureus. Description: Antibacterial activity against methicillin-resistant Staphylococcus aureus ATCC 43300 after 18 hrs by broth microdilution method. The assay is classed as functional. The settings on record: ATCC 43300, 18 h.
The test system of assay [7] is Staphylococcus aureus. Description: Antibacterial activity against methicillin-resistant Staphylococcus aureus ATCC BAA-41 after 18 hrs by broth microdilution method. The assay is classed as functional. To be noted: ATCC BAA-41, 18 h.
Assay [8] relates to Staphylococcus aureus. Nature of the assay: Antibacterial activity against methicillin-resistant Staphylococcus aureus ATCC BAA-1717 after 18 hrs by broth microdilution method. To be noted: ATCC BAA-1717, 18 h. The assay is classed as functional.
Assay [9] concerns Staphylococcus aureus. Description: Antibacterial activity against methicillin-resistant Staphylococcus aureus ATCC BAA-1720 after 18 hrs by broth microdilution method. To be noted: ATCC BAA-1720, 18 h. The assay is classed as functional.
The subject of assay [10] is Staphylococcus aureus. Nature of the assay: Antibacterial activity against methicillin-resistant Staphylococcus aureus ATCC BAA-1747 after 18 hrs by broth microdilution method. To be noted: ATCC BAA-1747, 18 h. The assay is classed as functional.
Assay [11] deals with Staphylococcus aureus. Description: Antibacterial activity against methicillin-resistant Staphylococcus aureus USA300 417 after 18 hrs by broth microdilution method. The settings on record: USA300 417, 18 h. The assay is classed as functional.
In assay [12] the test system is Staphylococcus aureus. Nature of the assay: Antibacterial activity against methicillin-resistant Staphylococcus aureus USA300 2690 after 18 hrs by broth microdilution method. The settings on record: USA300 2690, 18 h. The assay is classed as functional.
Assay [13] deals with Staphylococcus epidermidis. Description: Antibacterial activity against Staphylococcus epidermidis ATCC 12228 after 18 hrs by broth microdilution method. The assay is classed as functional. The settings on record: ATCC 12228, 18 h.
The next assay relates to Enterococcus faecalis. Description: Antibacterial activity against Enterococcus faecalis ATCC 29212 after 18 hrs by broth microdilution method. The assay is classed as functional. The settings on record: ATCC 29212, 18 h.
Assay [14] relates to Enterococcus faecium. Nature of the assay: Antibacterial activity against Enterococcus faecium ATCC 49624 after 18 hrs by broth microdilution method. The assay is classed as functional. To be noted: ATCC 49624, 18 h.
The test system of assay [15] is Enterococcus faecium. Description: Antibacterial activity against vancomycin-resistant Enterococcus faecium ATCC 700221 after 18 hrs by broth microdilution method. The assay is classed as functional. To be noted: ATCC 700221, 18 h.
A further assay concerns Escherichia coli. Description: Antibacterial activity against Escherichia coli ATCC 25922 after 18 hrs by broth microdilution method. The assay is classed as functional. The settings on record: ATCC 25922, 18 h.
The subject of the next assay is Pseudomonas aeruginosa. Description: Antibacterial activity against Pseudomonas aeruginosa ATCC BAA-2108 after 18 hrs by broth microdilution method. The assay is classed as functional. To be noted: ATCC BAA-2108, 18 h.
For the next assay, the system named is Klebsiella pneumoniae. Nature of the assay: Antibacterial activity against Klebsiella pneumoniae ATCC BAA-1144 after 18 hrs by broth microdilution method. The assay is classed as functional. The settings on record: ATCC BAA-1144, 18 h.
Assay [16] addresses T1, Cell division protein FtsZ (Staphylococcus aureus) (UniProt P0A031).
T1 sequence (whole entry): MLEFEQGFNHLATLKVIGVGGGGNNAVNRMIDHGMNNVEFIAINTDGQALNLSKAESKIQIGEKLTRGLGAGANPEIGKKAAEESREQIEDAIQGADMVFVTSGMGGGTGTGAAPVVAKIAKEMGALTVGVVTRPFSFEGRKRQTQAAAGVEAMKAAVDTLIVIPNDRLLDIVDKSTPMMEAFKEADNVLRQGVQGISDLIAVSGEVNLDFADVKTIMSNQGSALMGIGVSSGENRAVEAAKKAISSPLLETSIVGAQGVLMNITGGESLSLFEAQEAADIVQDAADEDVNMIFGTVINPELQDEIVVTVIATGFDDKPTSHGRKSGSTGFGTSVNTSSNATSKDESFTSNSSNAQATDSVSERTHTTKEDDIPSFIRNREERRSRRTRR
Description: Induction of recombinant Staphylococcus aureus FtsZ polymerization at 10 ug/ml by 90degree light scattering-based fluorescence spectrometric analysis. In a few lines:
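Recombinant S. aureus FtsZ cloned, overexpressed and purified. Polymerization followed over time by 90° light scattering in a thermostatically controlled fluorescence spectrometer, read as absorbance at 600 nm. Profiles recorded with and without compound. Methicillin served as the non-FtsZ-targeting control antibiotic.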

For assay [17], the system named is Staphylococcus aureus. Nature of the assay: Bactericidal activity against Staphylococcus aureus ATCC 29213 assessed as reduction in bacterial load at MIC to 4 times MIC after 24 hrs relative to control. The assay is classed as functional. In a few lines: (§1)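 Time-kill assay: a growing culture (S. aureus ATCC 29213 or B. subtilis 168) was exposed at time zero to 1×, 2× and 4× the MIC. Viable cell numbers were followed over 24 h, and the log reduction in viable count was recorded.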

Assay [18] concerns Bacillus subtilis. Nature of the assay: Bactericidal activity against Bacillus subtilis 168 assessed as reduction in bacterial load at MIC to 4 times MIC after 24 hrs relative to control. The assay is classed as functional, subsp. subtilis str. 168. Put shortly:
as §1

Assay [19] concerns the target T1, Cell division protein FtsZ (Staphylococcus aureus). Nature of the assay: Induction of recombinant Staphylococcus aureus FtsZ polymerization by 90degree light scattering-based fluorescence spectrometric analysis. In a few lines:
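S. aureus FtsZ was cloned, overexpressed and purified. Polymerization was followed over time by 90° light scattering in a thermostatically controlled fluorescence spectrometer, […] change at 600 nm. Compound was tested at 2 to 8 μg mL–1 against a no-compound profile. Methicillin served as the non-FtsZ-targeting control antibiotic.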

For assay [20] the target is unchanged. Nature of the assay: Induction of recombinant Staphylococcus aureus FtsZ polymerization assessed as increase in size of polymers at 4 ug/ml preincubated for 10 mins followed by GTP addition and measured after 15 mins by transmission electron microscopic method.
Assay [21] has the same target. Description: Induction of recombinant Staphylococcus aureus FtsZ polymerization assessed as increase in bundling of protein protofilaments at 4 ug/ml preincubated for 10 mins followed by GTP addition and measured after 15 mins by transmission electron microscopic method.
Assay [22] shares this target. Description: Inhibition of recombinant Staphylococcus aureus FtsZ GTPase activity preincubated for 10 mins followed by GTP addition and measured after 30 mins.
The next assay has as its system Bacteria. Nature of the assay: Induction of bacterial GFP-fused FtsZ polymerization expressed in Bacillus subtilis 168 assessed as misformation of Z-ring at 2 ug/ml after 4 hrs by fluorescence microscopic method. In a few lines: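 B. subtilis 168 carrying a GFP–FtsZ construct was treated with compound or with DMSO as control. Z-ring formation was then examined by fluorescence microscopy.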

In assay [23] the target is T2, Cell division protein FtsZ (Bacillus subtilis (strain 168)) (UniProt P17865).
T2 sequence (whole entry): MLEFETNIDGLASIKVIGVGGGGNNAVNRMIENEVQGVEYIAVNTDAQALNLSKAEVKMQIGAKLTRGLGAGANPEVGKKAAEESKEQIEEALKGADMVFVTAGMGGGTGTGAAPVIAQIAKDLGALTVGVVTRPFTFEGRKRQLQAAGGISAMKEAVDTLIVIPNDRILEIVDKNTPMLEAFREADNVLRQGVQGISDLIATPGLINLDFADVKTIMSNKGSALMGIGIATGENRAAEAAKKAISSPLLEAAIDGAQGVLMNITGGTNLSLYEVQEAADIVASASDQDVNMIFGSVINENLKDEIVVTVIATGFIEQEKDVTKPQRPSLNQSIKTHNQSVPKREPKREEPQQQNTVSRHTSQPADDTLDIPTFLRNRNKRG
Nature of the assay: Inhibition of cell division function of FtsZ in Bacillus subtilis 168 assessed as increase in cell length at 2 ug/ml after 5 hrs by phase contrast light microscopic method. To be noted: Bacillus subtilis subsp. subtilis str. 168. Put shortly:
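B. subtilis 168 cells were grown with or without 2 μg mL–1 compound. Cell morphology, including filamentation, was then examined by microscopy.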

What is called MIC90 is the lowest concentration that inhibits either 90% of growth or 90% of the strains tested, depending on the study. Low values mean greater potency, high ones weaker potency.

As for `COc1cccc(OC)c1C(=O)N[C@@H]1C(=O)N2[C@@H]1SC(C)(C)[C@@H]2C(=O)O` [METHICILLIN], the MIC90 with Bacillus subtilis [1] is less than 1 µg/mL; with Staphylococcus aureus [2], less than 1 µg/mL; in the assay with Staphylococcus aureus [3], 6 µg/mL (≈ 15.8 µM); against Staphylococcus aureus [4] it was 1020 µg/mL (≈ 2690 µM); in the assay on Staphylococcus aureus [5], 512 µg/mL (≈ 1350 µM); with Staphylococcus aureus [6], 512 µg/mL (≈ 1350 µM). Besides, the MIC90 in the assay on Staphylococcus aureus [7] is 1020 µg/mL (≈ 2690 µM); in the assay on Staphylococcus aureus [8] it was 512 µg/mL (≈ 1350 µM); in the assay on Staphylococcus aureus [9], 1020 µg/mL (≈ 2690 µM); in the assay with Staphylococcus aureus [10], 256 µg/mL (≈ 673 µM); with Staphylococcus aureus [11], 512 µg/mL (≈ 1350 µM); in the assay with Staphylococcus aureus [12], 256 µg/mL (≈ 673 µM). Also, the MIC90 in assay [13] was 0.75 µg/mL (≈ 1.97 µM); against Enterococcus faecalis, 0.75 µg/mL (≈ 1.97 µM); against Enterococcus faecium [14], 1.5 µg/mL (≈ 3.94 µM); against Enterococcus faecium [15] it was 1.5 µg/mL (≈ 3.94 µM); against Escherichia coli, 3 µg/mL (≈ 7.89 µM); in the assay with Pseudomonas aeruginosa it was more than 256 µg/mL. Further, in the assay with Klebsiella pneumoniae, the MIC90 was more than 256 µg/mL. Moreover, the outcome in assay [16] was inactive.

Regarding `O=C(O)C(=O)c1cn(Cc2ccccc2)c2ccc(-c3ccc(OC(F)(F)F)cc3)cc12` [TIPLASININ], the MIC90 in the assay on Bacillus subtilis [1] was 2 µg/mL (≈ 4.55 µM); with Staphylococcus aureus [2] it was 2 µg/mL (≈ 4.55 µM); against Staphylococcus aureus [3], 2 µg/mL (≈ 4.55 µM); against Staphylococcus aureus [4] it was 4 µg/mL (≈ 9.1 µM); in the assay with Staphylococcus aureus [5] it was 4 µg/mL (≈ 9.1 µM); against Staphylococcus aureus [6], 4 µg/mL (≈ 9.1 µM). The MIC90 came out at 4 µg/mL (≈ 9.1 µM) against Staphylococcus aureus [7]; 4 µg/mL (≈ 9.1 µM) against Staphylococcus aureus [8]; 4 µg/mL (≈ 9.1 µM) with Staphylococcus aureus [9]; 4 µg/mL (≈ 9.1 µM) in the assay on Staphylococcus aureus [10]; 2 µg/mL (≈ 4.55 µM) with Staphylococcus aureus [11]; 2 µg/mL (≈ 4.55 µM) in the assay on Staphylococcus aureus [12]. For the same compound, the MIC90 in [13] was 2 µg/mL (≈ 4.55 µM); in the assay with Enterococcus faecalis, 4 µg/mL (≈ 9.1 µM); against Enterococcus faecium [14] it was 4 µg/mL (≈ 9.1 µM); in the assay on Enterococcus faecium [15], 4 µg/mL (≈ 9.1 µM); against Escherichia coli, more than 48 µg/mL; in the assay on Pseudomonas aeruginosa it was more than 48 µg/mL. Also, the MIC90 in the assay with Klebsiella pneumoniae is more than 48 µg/mL. Also, the figures for the Activity (in the assay on Staphylococcus aureus [17]; in the assay on Bacillus subtilis [18]; in assay [19]) were more than 3 deltalog10CFU/ml, more than 3 deltalog10CFU/ml and “Dose-dependent effect”, respectively. For the same compound, the result (in assay [20]; in assay [21]; with Bacteria) was Active. The inhibition result in assay [22] was “Dose-dependent effect”. Moreover, in assay [23], the inhibition result is “Active”.

`CN[C@H](CC(C)C)C(=O)N[C@H]1C(=O)N[C@@H](CC(N)=O)C(=O)N[C@H]2C(=O)N[C@H]3C(=O)N[C@H](C(=O)N[C@H](C(=O)O)c4cc(O)cc(O)c4-c4cc3ccc4O)[C@H](O)c3ccc(c(Cl)c3)Oc3cc2cc(c3O[C@@H]2O[C@H](CO)[C@@H](O)[C@H](O)[C@H]2O[C@H]2C[C@](C)(N)[C@H](O)[C@H](C)O2)Oc2ccc(cc2Cl)[C@H]1O` [VANCOMYCIN] gave an MIC90 in the assay on Enterococcus faecium [15] of more than 96 µg/mL.
